Measured values from ChEMBL document CHEMBL1126550, “Nanomolar-affinity, non-peptide oxytocin receptor antagonists” (J Med Chem, 1993).

Columns and labels:
Vasopressin V1 receptor = Vasopressin V1 receptor (Rattus norvegicus, UniProt P48974+P30560); experiment: Inhibition of radioligand [3H]AVP binding to the vasopressin V1 receptor in rat liver tissue
Procedure, shortened: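 Crude membranes from male rat liver (V1 sites) competed with 1 nM [3H]AVP (80–90 Ci/mmol). Equilibrium 30 min, 30 °C, buffer 100 mM Tris-HCl, 5 mM MgCl2, 0.1% BSA, 50 μM PMSF, 50 μg/mL bacitracin, pH 8.0. 10 μM unlabeled AVP for nonspecific binding. Filtration through glass-fiber filters. IC50 from linear regression over seven concentrations.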

Vasopressin V2 receptor = Vasopressin V2 receptor (Rattus norvegicus, UniProt Q00788); experiment: Inhibition of radioligand [3H]-AVP binding to the vasopressin V2 receptor in rat kidney tissue
Procedure, shortened: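 [3H]AVP (80–90 Ci/mmol) at 2 nM competed on crude membranes from male rat kidney medulla (V2 sites). Equilibrium 30 min at 30 °C in 100 mM Tris-HCl, 5 mM MgCl2, 0.1% BSA, 50 μM PMSF, 50 μg/mL bacitracin, pH 8.0. Nonspecific binding with 10 μM unlabeled AVP. Glass-fiber filtration. IC50 by linear regression of % inhibition vs log concentration, seven concentrations.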

Oxytocin receptor = biological target: T1, Oxytocin receptor (Rattus norvegicus, UniProt P70536); experiment: Inhibition of radioligand [3H]oxytocin binding at the oxytocin (OT) receptor in rat uterine tissue
T1 sequence (P70536 whole entry): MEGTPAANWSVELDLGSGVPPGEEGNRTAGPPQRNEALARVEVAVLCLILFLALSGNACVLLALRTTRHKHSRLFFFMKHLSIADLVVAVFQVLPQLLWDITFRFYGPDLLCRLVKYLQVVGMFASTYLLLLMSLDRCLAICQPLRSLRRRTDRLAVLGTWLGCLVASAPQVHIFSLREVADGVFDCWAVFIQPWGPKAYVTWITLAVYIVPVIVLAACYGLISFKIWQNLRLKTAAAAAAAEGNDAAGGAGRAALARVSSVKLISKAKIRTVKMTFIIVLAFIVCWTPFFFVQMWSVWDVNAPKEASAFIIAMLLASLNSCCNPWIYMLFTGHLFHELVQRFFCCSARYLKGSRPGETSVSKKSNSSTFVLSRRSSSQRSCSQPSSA
Procedure, shortened: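 Uteri taken from rats given diethylstilbestrol dipropionate (0.3 mg/kg ip, 18–24 h before), crude membranes. 1 nM [3H]OT (30–60 Ci/mmol), equilibrium 60 min at 22 °C in 50 mM Tris-HCl, 5 mM MgCl2, 0.1% BSA, pH 7.4. Nonspecific binding with 1 mM unlabeled OT. Filtered on glass fiber. Initial single-concentration screen, then IC50 from seven concentrations by linear regression.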

Sequence of Vasopressin V2 receptor (Q00788 whole entry): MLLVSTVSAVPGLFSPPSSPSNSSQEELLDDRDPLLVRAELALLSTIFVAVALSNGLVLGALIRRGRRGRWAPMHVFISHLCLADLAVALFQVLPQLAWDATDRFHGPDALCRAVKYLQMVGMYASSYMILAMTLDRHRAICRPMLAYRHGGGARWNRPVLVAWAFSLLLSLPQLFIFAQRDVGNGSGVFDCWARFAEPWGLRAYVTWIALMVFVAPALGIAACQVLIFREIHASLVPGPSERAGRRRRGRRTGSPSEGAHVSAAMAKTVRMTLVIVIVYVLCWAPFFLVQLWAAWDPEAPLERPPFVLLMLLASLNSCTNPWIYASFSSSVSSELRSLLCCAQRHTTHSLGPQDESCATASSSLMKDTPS

Structure (SMILES)	IC50 (Vasopressin V1 receptor)	IC50 (Vasopressin V2 receptor)	IC50 (Oxytocin receptor)
CC1(C)[C@@H]2CC[C@@]1(CS(=O)(=O)N1CCC3(CCc4ccccc43)CC1)[C@@H](NC(=O)C[C@]13C[C@H]4C[C@H](C[C@H](C4)C1)C3)C2	> 10000 nM	> 10000 nM	12000 nM
CCN(CC)C(CCS(C)(=O)=O)C(=O)N[C@H]1C[C@H]2CC[C@]1(CS(=O)(=O)N1CCC3(CCc4ccccc43)CC1)C2(C)C (stereo not given in full)	2100 nM	1500 nM	30 nM
CC1(C)[C@@H]2CC[C@@]1(CS(=O)(=O)N1CCC3(C=Cc4ccccc43)CC1)[C@@](O)(CN1C(=O)CNC1=O)C2	2700 nM	7400 nM	50 nM
CC1(C)[C@@H]2CC[C@@]1(CS(=O)(=O)N1CCC3(C=Cc4ccccc43)CC1)[C@@](O)(CCNC(=O)C1=CCC(=O)N=C1)C2	1000 nM	2600 nM	49 nM
CC1(C)[C@@H]2CC[C@@]1(CS(=O)(=O)N1CCC3(CCc4ccccc43)CC1)[C@@H](N1C(=O)CC(CC(=O)O)C1=O)C2 (stereo not given in full)	1600 nM	2500 nM	30 nM
CC1(C)[C@@H]2CC[C@@]1(CS(=O)(=O)N1CCC3(CCc4ccccc43)CC1)[C@@H](NC(=O)C1CC(S(C)(=O)=O)CN1)C2 (stereo not given in full)	4000 nM	5500 nM	100 nM
Cn1cnc(CC(=O)N(CCS(C)(=O)=O)[C@H]2C[C@H]3CC[C@]2(CS(=O)(=O)N2CCC4(CCc5ccccc54)CC2)C3(C)C)c1	320 nM	650 nM	6 nM
CC1(C)[C@@H]2CC[C@@]1(CS(=O)(=O)N1CCC3(CCc4ccccc43)CC1)[C@@H](NC(=O)[C@H](CCC(N)=O)NC(=O)CCN)C2	490 nM	1800 nM	6.3 nM
CC1(C)[C@@H]2CC[C@@]1(CS(=O)(=O)N1CCC3(CCc4ccccc43)CC1)[C@@H](NC(=O)C(N)CCS(N)(=O)=O)C2 (stereo not given in full)	4000 nM	6700 nM	38 nM
CC1(C)[C@@H]2CC[C@@]1(CS(=O)(=O)N1CCC3(C=Cc4ccccc43)CC1)[C@@](O)(CCNC(=O)c1cccnc1)C2	1900 nM	6000 nM	97 nM
CN(C)C(CCS(C)(=O)=O)C(=O)N[C@H]1C[C@H]2CC[C@]1(CS(=O)(=O)N1CCC3(CCc4ccccc43)CC1)C2(C)C (stereo not given in full)	530 nM	1300 nM	4.9 nM
CC1(C)[C@@H]2CC[C@@]1(CS(=O)(=O)N1CCC3(C=Cc4ccccc43)CC1)[C@@](O)(CCNC(=O)c1ccccn1)C2	> 1000 nM	> 1000 nM	120 nM
CC1(C)[C@@H]2CC[C@@]1(CS(=O)(=O)N1CCC3(C=Cc4ccccc43)CC1)[C@@](O)(CNC(=O)NC1CCCCC1)C2	950 nM	18000 nM	170 nM
CC1(C)[C@@H]2CC[C@@]1(CS(=O)(=O)N1CCC3(CCc4ccccc43)CC1)[C@@H](N1C(=O)NC(CCS(C)(=O)=O)C1=O)C2 (stereo not given in full)	110 nM	660 nM	2.6 nM
CCOC(=O)CCC(=O)N[C@H]1C[C@H]2CC[C@]1(CS(=O)(=O)N1CCC3(CCc4ccccc43)CC1)C2(C)C	16000 nM	13000 nM	240 nM
CC1(C)[C@@H]2CC[C@@]1(CS(=O)(=O)N1CCC3(CCc4ccccc43)CC1)[C@](O)(CNC(=O)C(N)CS(C)(=O)=O)C2 (stereo not given in full)	1100 nM	3000 nM	40 nM
CC1(C)[C@@H]2CC[C@@]1(CS(=O)(=O)N1CCC3(C=Cc4ccccc43)CC1)C1(CNC(=O)O1)C2 (stereo not given in full)	> 10000 nM	> 10000 nM	> 1000 nM
CC1(C)[C@@H]2CC[C@@]1(CS(=O)(=O)N1CCC3(CCc4ccccc43)CC1)[C@@H](N1CCNC1=O)C2	> 300 nM	> 3000 nM	100 nM
CC1(C)[C@@H]2CC[C@@]1(CS(=O)(=O)N1CCC3(CCc4ccccc43)CC1)[C@@H](N1C(=O)NC(CCS(N)(=O)=O)C1=O)C2 (stereo not given in full)	410 nM	1100 nM	13 nM
CC1(C)[C@@H]2CC[C@@]1(CS(=O)(=O)N1CCC3(C=Cc4ccccc43)CC1)[C@@](O)(CCNC(=O)Cc1nnn[nH]1)C2	> 3000 nM	> 3000 nM	300 nM
CC1(C)[C@@H]2CC[C@@]1(CS(=O)(=O)N1CCC3(C=Cc4ccccc43)CC1)[C@@](O)(CC(=O)O)C2	78000 nM	70000 nM	800 nM
CC1(C)[C@@H]2CC[C@@]1(CS(=O)(=O)N1CCC3(CCc4ccccc43)CC1)[C@@H](N1C(=O)CCC1=O)C2	910 nM	1700 nM	11 nM
CC1(C)[C@@H]2CC[C@@]1(CS(=O)(=O)N1CCC3(C=Cc4ccccc43)CC1)[C@@](O)(CNC(=O)c1cccnc1)C2	1500 nM	6800 nM	100 nM
CC1(C)[C@@H]2CC[C@@]1(CS(=O)(=O)N1CCC3(C=Cc4ccccc43)CC1)[C@@](O)(CNC(=O)C(CCS(C)(=O)=O)NC(=O)Cc1c[nH]cn1)C2 (stereo not given in full)	310 nM	2500 nM	7.6 nM

Results, then the compound that gave them:

IC50 (Vasopressin V1 receptor)	IC50 (Vasopressin V2 receptor)	IC50 (Oxytocin receptor)	Structure (SMILES)
3000 nM	> 3000 nM	60 nM	CC(C(=O)N[C@H]1C[C@H]2CC[C@]1(CS(=O)(=O)N1CCC3(CCc4ccccc43)CC1)C2(C)C)c1cn(C)cn1 (stereo not given in full)
> 1000 nM	10000 nM	140 nM	CC1(C)[C@@H]2CC[C@@]1(CS(=O)(=O)N1CCC3(CCc4ccccc43)CC1)[C@@H](NC(=O)Cn1cnnn1)C2
1700 nM	3400 nM	49 nM	CN(C)[C@H](Cc1c[nH]cn1)C(=O)N[C@H]1C[C@H]2CC[C@]1(CS(=O)(=O)N1CCC3(CCc4ccccc43)CC1)C2(C)C
8100 nM	15000 nM	110 nM	CC1(C)[C@@H]2CC[C@@]1(CS(=O)(=O)N1CCC3(CCc4ccccc43)CC1)[C@@H](NC(=O)Cc1[nH]cnc1Br)C2
5200 nM	20000 nM	150 nM	CC1(C)[C@@H]2CC[C@@]1(CS(=O)(=O)N1CCC3(CCc4ccccc43)CC1)[C@@H](NC(=O)/C=C/c1c[nH]cn1)C2
5100 nM	13000 nM	830 nM	CC1(C)[C@@H]2CC[C@@]1(CS(=O)(=O)N1CCC3(CCc4ccccc43)CC1)[C@H](NC(=O)Cc1c[nH]cn1)C2
> 1000 nM	> 10000 nM	190 nM	CC1(C)[C@@H]2CC[C@@]1(CS(=O)(=O)N1CCC3(CCc4ccccc43)CC1)[C@@H](NC(=O)c1ccncc1)C2
> 1000 nM	10000 nM	1000 nM	CC1(C)[C@@H]2CC[C@@]1(CS(=O)(=O)N1CCC3(CCc4ccccc43)CC1)[C@H](NC(=O)Cc1ccccc1)C2
10000 nM	> 10000 nM	1200 nM	CC(=O)N[C@@H]1C[C@H]2CC[C@]1(CS(=O)(=O)N1CCC3(CCc4ccccc43)CC1)C2(C)C
> 3000 nM	> 3000 nM	220 nM	CC1(C)[C@@H]2CC[C@@]1(CS(=O)(=O)N1CCC3(CCc4ccccc43)CC1)[C@@H](NC(=O)Cc1nnn[nH]1)C2
3600 nM	7400 nM	54 nM	C[S+]([O-])CCC(N)C(=O)N[C@H]1C[C@H]2CC[C@]1(CS(=O)(=O)N1CCC3(CCc4ccccc43)CC1)C2(C)C (stereo not given in full)
4000 nM	15000 nM	170 nM	CCC(C(=O)N[C@H]1C[C@H]2CC[C@]1(CS(=O)(=O)N1CCC3(CCc4ccccc43)CC1)C2(C)C)c1c[nH]cn1 (stereo not given in full)
> 10000 nM	> 10000 nM	620 nM	CC1(C)[C@@H]2CC[C@@]1(CS(=O)(=O)N1CCC3(CCc4ccccc43)CC1)[C@@H](NC(=O)c1cccs1)C2
420 nM	1400 nM	13 nM	CC1(C)[C@@H]2CC[C@@]1(CS(=O)(=O)N1CCC3(CCc4ccccc43)CC1)[C@@H](N1C(=O)NC(Cc3c[nH]cn3)C1=O)C2 (stereo in doubt)
> 1000 nM	10000 nM	170 nM	CC1(C)[C@@H]2CC[C@@]1(CS(=O)(=O)N1CCC3(CCc4ccccc43)CC1)[C@@H](NC(=O)Cc1cccnc1)C2
4700 nM	14000 nM	68 nM	CC1(C)[C@@H]2CC[C@@]1(CS(=O)(=O)N1CCC3(CCc4ccccc43)CC1)[C@@H](NC(=O)NCCc1c[nH]cn1)C2
